Reference: ChEMBL document CHEMBL1157100, “The alkyl-connected 2-amino-6-vinylpurine (AVP) crosslinking agent for improved selectivity to the cytosine base in RNA” (Bioorg Med Chem, 2010)
Active and inactive are the calls of the source. The calls are words filed in the database; no cut-off is given here.

Assays:
Assay type in all cases: nucleic-acid assay
Nucleic Acid [1] = assay: Binding affinity to FAM-tagged r-(CAAGCGGAGAAAYUAAUUGCGGGUCGC)-RNA assessed as crosslinking at 10 uM by alkylation method
How it was run: (§1)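 Reactive ODN at 10 µM with 1 µM FAM-labeled target DNA or RNA in 100 mM NaCl, 50 mM MES pH 5 plus RNase OUT, mixed at 0 °C and then incubated at 37 °C. Reactions were stopped at set times with formamide/EDTA/bromophenol blue buffer. Products were resolved on 15% denaturing polyacrylamide gel with 7 M urea, and FAM band intensities were quantified to give crosslinking yield.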

Nucleic Acid [2] = assay: Binding affinity to r-(CGCUGGGCGUUAAUCAAAGAGGCGAAC)-RNA assessed as melting temperature at 1.5 uM by UV-visible spectrophotometry
How it was run: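 Each strand at 1.5 µM: ODN plus complementary 27-mer RNA in 100 mM NaCl, 50 mM MES pH 5. Samples were heated at 85 °C for 10 min and cooled slowly. Melting curves were recorded at 260 nm while warming 20 to 80 °C at 1.0 °C/min to obtain Tm.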

Nucleic Acid [3] = assay: Binding affinity to FAM-tagged r-(GAAAYAAGAGGAAAGA)-RNA assessed as crosslinking at 10 uM by alkylation method; how it was run: as §1
Nucleic Acid [4] = assay: Binding affinity to FAM-tagged d-(GAAAYAAGAGGAAAGA)-DNA assessed as crosslinking at 10 uM by alkylation method; how it was run: as §1

Compound	Activity (Nucleic Acid [1])	Tm (Nucleic Acid [2])	Activity (Nucleic Acid [3])	Activity (Nucleic Acid [4])
CSCCc1nc(N)nc2c1ncn2[C@H]1C[C@H](OP(=O)(O)OC[C@H]2O[C@@H](n3cnc4c(N)ncnc43)[C@H](O)[C@@H]2OP(=O)(O)OC[C@H]2O[C@@H](n3cc(C)c(=O)[nH]c3=O)C[C@@H]2OP(=O)(O)OC[C@H]2O[C@@H](n3cc(C)c(=O)[nH]c3=O)C[C@@H]2OP(=O)(O)OC[C@H]2O[C@@H](n3cnc4c(N)ncnc43)[C@H](O)[C@@H]2OP(=O)(O)OC[C@H]2O[C@@H](n3cnc4c(N)ncnc43)[C@H](O)[C@@H]2OP(=O)(O)OC[C@H]2O[C@@H](n3ccc(N)nc3=O)[C@H](O)[C@@H]2OP(=O)(O)OC[C@H]2O[C@@H](n3cnc4c(=O)[nH]c(N)nc43)[C@H](O)[C@@H]2OP(=O)(O)OC[C@H]2O[C@@H](n3ccc(N)nc3=O)[C@H](O)[C@@H]2OP(=O)(O)OC[C@H]2O[C@@H](n3ccc(N)nc3=O)[C@H](O)[C@@H]2OP(=O)(O)O)[C@@H](COP(=O)(O)O[C@H]2C[C@H](n3cc(C)c(=O)[nH]c3=O)O[C@@H]2COP(=O)(O)O[C@H]2C[C@H](n3cc(C)c(=O)[nH]c3=O)O[C@@H]2COP(=O)(O)O[C@H]2C[C@H](n3cc(C)c(=O)[nH]c3=O)O[C@@H]2COP(=O)(O)O[C@H]2[C@@H](O)[C@H](n3ccc(N)nc3=O)O[C@@H]2COP(=O)(O)O[C@H]2C[C@H](n3cc(C)c(=O)[nH]c3=O)O[C@@H]2COP(=O)(O)O[C@H]2[C@@H](O)[C@H](n3ccc(N)nc3=O)O[C@@H]2COP(=O)(O)O[C@H]2[C@@H](O)[C@H](n3ccc(N)nc3=O)O[C@@H]2COP(=O)(O)O[C@H]2[C@@H](O)[C@H](n3cnc4c(=O)[nH]c(N)nc43)O[C@@H]2COP(=O)(O)O[C@H]2[C@@H](O)[C@H](n3ccc(N)nc3=O)O[C@@H]2COP(=O)(O)O[C@H]2C[C@H](n3cc(C)c(=O)[nH]c3=O)O[C@@H]2COP(=O)(O)O[C@H]2C[C@H](n3cc(C)c(=O)[nH]c3=O)O[C@@H]2CO)O1	Active	49.4 °C	–	–
CSCCc1nc(N)nc2c1ncn2CC[C@H]1C[C@H](OP(=O)(O)OC[C@H]2O[C@@H](n3cnc4c(N)ncnc43)[C@H](O)[C@@H]2OP(=O)(O)OC[C@H]2O[C@@H](n3cc(C)c(=O)[nH]c3=O)C[C@@H]2OP(=O)(O)OC[C@H]2O[C@@H](n3cc(C)c(=O)[nH]c3=O)C[C@@H]2OP(=O)(O)OC[C@H]2O[C@@H](n3cnc4c(N)ncnc43)[C@H](O)[C@@H]2OP(=O)(O)OC[C@H]2O[C@@H](n3cnc4c(N)ncnc43)[C@H](O)[C@@H]2OP(=O)(O)OC[C@H]2O[C@@H](n3ccc(N)nc3=O)[C@H](O)[C@@H]2OP(=O)(O)OC[C@H]2O[C@@H](n3cnc4c(=O)[nH]c(N)nc43)[C@H](O)[C@@H]2OP(=O)(O)OC[C@H]2O[C@@H](n3ccc(N)nc3=O)[C@H](O)[C@@H]2OP(=O)(O)OC[C@H]2O[C@@H](n3ccc(N)nc3=O)[C@H](O)[C@@H]2OP(=O)(O)O)[C@@H](COP(=O)(O)O[C@H]2C[C@H](n3cc(C)c(=O)[nH]c3=O)O[C@@H]2COP(=O)(O)O[C@H]2C[C@H](n3cc(C)c(=O)[nH]c3=O)O[C@@H]2COP(=O)(O)O[C@H]2C[C@H](n3cc(C)c(=O)[nH]c3=O)O[C@@H]2COP(=O)(O)O[C@H]2[C@@H](O)[C@H](n3ccc(N)nc3=O)O[C@@H]2COP(=O)(O)O[C@H]2C[C@H](n3cc(C)c(=O)[nH]c3=O)O[C@@H]2COP(=O)(O)O[C@H]2[C@@H](O)[C@H](n3ccc(N)nc3=O)O[C@@H]2COP(=O)(O)O[C@H]2[C@@H](O)[C@H](n3ccc(N)nc3=O)O[C@@H]2COP(=O)(O)O[C@H]2[C@@H](O)[C@H](n3cnc4c(=O)[nH]c(N)nc43)O[C@@H]2COP(=O)(O)O[C@H]2[C@@H](O)[C@H](n3ccc(N)nc3=O)O[C@@H]2COP(=O)(O)O[C@H]2C[C@H](n3cc(C)c(=O)[nH]c3=O)O[C@@H]2COP(=O)(O)O[C@H]2C[C@H](n3cc(C)c(=O)[nH]c3=O)O[C@@H]2CO)O1	Active	50.4 °C	–	–
CSCCc1nc(N)nc2c1ncn2C[C@H]1C[C@H](OP(=O)(O)OC[C@H]2O[C@@H](n3cc(C)c(=O)[nH]c3=O)C[C@@H]2OP(=O)(O)OC[C@H]2O[C@@H](n3cc(C)c(=O)[nH]c3=O)C[C@@H]2OP(=O)(O)OC[C@H]2O[C@@H](n3ccc(N)nc3=O)[C@H](O)[C@@H]2OP(=O)(O)OC[C@H]2O[C@@H](n3cc(C)c(=O)[nH]c3=O)C[C@@H]2OP(=O)(O)OC[C@H]2O[C@@H](n3ccc(N)nc3=O)[C@H](O)[C@@H]2OP(=O)(O)OC[C@H]2O[C@@H](n3ccc(N)nc3=O)[C@H](O)[C@@H]2OP(=O)(O)OC[C@H]2O[C@@H](n3cc(C)c(=O)[nH]c3=O)C[C@@H]2OP(=O)(O)OC[C@H]2O[C@@H](n3cc(C)c(=O)[nH]c3=O)C[C@@H]2OP(=O)(O)OC[C@H]2O[C@@H](n3cc(C)c(=O)[nH]c3=O)C[C@@H]2OP(=O)(O)OC[C@H]2O[C@@H](n3ccc(N)nc3=O)[C@H](O)[C@@H]2OP(=O)(O)OC[C@H]2O[C@@H](n3cc(C)c(=O)[nH]c3=O)C[C@@H]2OP(=O)(O)O)[C@@H](COP(=O)(O)O[C@H]2C[C@H](n3cc(C)c(=O)[nH]c3=O)O[C@@H]2COP(=O)(O)O[C@H]2C[C@H](n3cc(C)c(=O)[nH]c3=O)O[C@@H]2COP(=O)(O)O[C@H]2C[C@H](n3cc(C)c(=O)[nH]c3=O)O[C@@H]2COP(=O)(O)O[C@H]2[C@@H](O)[C@H](n3ccc(N)nc3=O)O[C@@H]2CO)O1	–	–	inactive	inactive
CSCCc1nc(N)nc2c1ncn2CCCC[C@H]1C[C@H](OP(=O)(O)OC[C@H]2O[C@@H](n3cc(C)c(=O)[nH]c3=O)C[C@@H]2OP(=O)(O)OC[C@H]2O[C@@H](n3cc(C)c(=O)[nH]c3=O)C[C@@H]2OP(=O)(O)OC[C@H]2O[C@@H](n3ccc(N)nc3=O)[C@H](O)[C@@H]2OP(=O)(O)OC[C@H]2O[C@@H](n3cc(C)c(=O)[nH]c3=O)C[C@@H]2OP(=O)(O)OC[C@H]2O[C@@H](n3ccc(N)nc3=O)[C@H](O)[C@@H]2OP(=O)(O)OC[C@H]2O[C@@H](n3ccc(N)nc3=O)[C@H](O)[C@@H]2OP(=O)(O)OC[C@H]2O[C@@H](n3cc(C)c(=O)[nH]c3=O)C[C@@H]2OP(=O)(O)OC[C@H]2O[C@@H](n3cc(C)c(=O)[nH]c3=O)C[C@@H]2OP(=O)(O)OC[C@H]2O[C@@H](n3cc(C)c(=O)[nH]c3=O)C[C@@H]2OP(=O)(O)OC[C@H]2O[C@@H](n3ccc(N)nc3=O)[C@H](O)[C@@H]2OP(=O)(O)OC[C@H]2O[C@@H](n3cc(C)c(=O)[nH]c3=O)C[C@@H]2OP(=O)(O)O)[C@@H](COP(=O)(O)O[C@H]2C[C@H](n3cc(C)c(=O)[nH]c3=O)O[C@@H]2COP(=O)(O)O[C@H]2C[C@H](n3cc(C)c(=O)[nH]c3=O)O[C@@H]2COP(=O)(O)O[C@H]2C[C@H](n3cc(C)c(=O)[nH]c3=O)O[C@@H]2COP(=O)(O)O[C@H]2[C@@H](O)[C@H](n3ccc(N)nc3=O)O[C@@H]2CO)O1	–	–	inactive	inactive
Cc1cn([C@H]2C[C@H](OP(=O)(O)OC[C@H]3O[C@@H](n4cc(C)c(=O)[nH]c4=O)C[C@@H]3OP(=O)(O)OC[C@H]3O[C@@H](n4ccc(N)nc4=O)[C@H](O)[C@@H]3OP(=O)(O)OC[C@H]3O[C@@H](n4cnc5c(=O)[nH]c(N)nc54)[C@H](O)[C@@H]3OP(=O)(O)OC[C@H]3O[C@@H](n4ccc(N)nc4=O)[C@H](O)[C@@H]3OP(=O)(O)OC[C@H]3O[C@@H](n4ccc(N)nc4=O)[C@H](O)[C@@H]3OP(=O)(O)OC[C@H]3O[C@@H](n4cc(C)c(=O)[nH]c4=O)C[C@@H]3OP(=O)(O)OC[C@H]3O[C@@H](n4ccc(N)nc4=O)[C@H](O)[C@@H]3OP(=O)(O)OC[C@H]3O[C@@H](n4cc(C)c(=O)[nH]c4=O)C[C@@H]3OP(=O)(O)OC[C@H]3O[C@@H](n4cc(C)c(=O)[nH]c4=O)C[C@@H]3OP(=O)(O)OC[C@H]3O[C@@H](n4cc(C)c(=O)[nH]c4=O)C[C@@H]3OP(=O)(O)OC[C@H]3O[C@@H](n4cnc5c(=O)[nH]c(N)nc54)[C@H](O)[C@@H]3OP(=O)(O)OC[C@H]3O[C@@H](n4cnc5c(N)ncnc54)[C@H](O)[C@@H]3OP(=O)(O)OC[C@H]3O[C@@H](n4cc(C)c(=O)[nH]c4=O)C[C@@H]3OP(=O)(O)OC[C@H]3O[C@@H](n4cc(C)c(=O)[nH]c4=O)C[C@@H]3OP(=O)(O)OC[C@H]3O[C@@H](n4cnc5c(N)ncnc54)[C@H](O)[C@@H]3OP(=O)(O)OC[C@H]3O[C@@H](n4cnc5c(N)ncnc54)[C@H](O)[C@@H]3OP(=O)(O)OC[C@H]3O[C@@H](n4ccc(N)nc4=O)[C@H](O)[C@@H]3OP(=O)(O)OC[C@H]3O[C@@H](n4cnc5c(=O)[nH]c(N)nc54)[C@H](O)[C@@H]3OP(=O)(O)OC[C@H]3O[C@@H](n4ccc(N)nc4=O)[C@H](O)[C@@H]3OP(=O)(O)OC[C@H]3O[C@@H](n4ccc(N)nc4=O)[C@H](O)[C@@H]3OP(=O)(O)O)[C@@H](CO)O2)c(=O)[nH]c1=O	–	55.8 °C	–	–
CSCCc1nc(N)nc2c1ncn2[C@H]1C[C@H](OP(=O)(O)OC[C@H]2O[C@@H](n3cc(C)c(=O)[nH]c3=O)C[C@@H]2OP(=O)(O)OC[C@H]2O[C@@H](n3cc(C)c(=O)[nH]c3=O)C[C@@H]2OP(=O)(O)OC[C@H]2O[C@@H](n3ccc(N)nc3=O)[C@H](O)[C@@H]2OP(=O)(O)OC[C@H]2O[C@@H](n3cc(C)c(=O)[nH]c3=O)C[C@@H]2OP(=O)(O)OC[C@H]2O[C@@H](n3ccc(N)nc3=O)[C@H](O)[C@@H]2OP(=O)(O)OC[C@H]2O[C@@H](n3ccc(N)nc3=O)[C@H](O)[C@@H]2OP(=O)(O)OC[C@H]2O[C@@H](n3cc(C)c(=O)[nH]c3=O)C[C@@H]2OP(=O)(O)OC[C@H]2O[C@@H](n3cc(C)c(=O)[nH]c3=O)C[C@@H]2OP(=O)(O)OC[C@H]2O[C@@H](n3cc(C)c(=O)[nH]c3=O)C[C@@H]2OP(=O)(O)OC[C@H]2O[C@@H](n3ccc(N)nc3=O)[C@H](O)[C@@H]2OP(=O)(O)OC[C@H]2O[C@@H](n3cc(C)c(=O)[nH]c3=O)C[C@@H]2OP(=O)(O)O)[C@@H](COP(=O)(O)O[C@H]2C[C@H](n3cc(C)c(=O)[nH]c3=O)O[C@@H]2COP(=O)(O)O[C@H]2C[C@H](n3cc(C)c(=O)[nH]c3=O)O[C@@H]2COP(=O)(O)O[C@H]2C[C@H](n3cc(C)c(=O)[nH]c3=O)O[C@@H]2COP(=O)(O)O[C@H]2[C@@H](O)[C@H](n3ccc(N)nc3=O)O[C@@H]2CO)O1	–	–	inactive	inactive
